Laboratory results: ChEMBL document CHEMBL5036345, “Identification of a dual acting SARS-CoV-2 proteases inhibitor through in silico design and step-by-step biological characterization” (Eur J Med Chem, 2021)
pEC50, pIC50, pKd: −log10 of the molar value. Where a SMILES comes first, the peptide text is derived from it. [ ]: non-standard residue; d: D form. The star is where a group is joined. AllylGly = C=CC[C@H](N)C(=O)O; Boc = CC(C)(C)OC(=O)*; NHBn = c1ccc(CN*)cc1; NHtBu = CC(C)(C)N*; ClAc = O=C(CCl)*

Assays:
[1] = system: SARS-CoV-2; test: Antiviral activity against Severe acute respiratory syndrome coronavirus 2 UC-1074 infected in African green monkey Vero cells assessed as reduction in plaque formation measured after 5 days by microscopic analysis; type: functional, organism-based; conditions: Severe acute respiratory syndrome coronavirus 2, UC-1074, Vero, 120 h
[2] = system: SARS-CoV-2; test: Antiviral activity against Severe acute respiratory syndrome coronavirus 2 UC-1075 infected in African green monkey Vero cells assessed as reduction in plaque formation measured after 5 days by microscopic analysis; type: functional, organism-based; conditions: Severe acute respiratory syndrome coronavirus 2, UC-1075, Vero, 120 h
[3] = system: Vero; test: Cytotoxicity against African green monkey Vero cells assessed as reduction in cell viability by coulter counter method; type: cell-based; conditions: chlorocebus sabaeus
How it was run: (§1)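 Vero cells were treated with a compound dilution series in DMEM 2% FCS for 5 days at 37 °C, in parallel with the antiviral assay. MCC is the lowest concentration giving a microscopically detectable change in morphology. CC50 is the concentration halving cell number in mock-infected cultures, counted by Coulter counter.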

[4] = Inhibition of SARS CoV-2 main protease using DABCYL-KTSAVLQ1SGFRKM-E(EDANS)-NH2 as substrate preincubated for 30 mins followed by substrate addition and measured after 4 hrs by multimode microplate reader assay; design: species or system Severe acute respiratory syndrome coronavirus 2
[5] = target: Spike glycoprotein (Severe acute respiratory syndrome coronavirus 2, UniProt P0DTC2); test: Binding affinity to CM5 sensor chip immobilized SARS-CoV-2 spike glycoprotein assessed as dissociation constant by SPR analysis
How it was run: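 Spike protein (1.25 μM in 10 mM sodium acetate, pH 4.59) was amine-coupled to about 11500 RU, with the first channel as reference. Running buffer was 10× diluted HBS-P plus 5% DMSO. Compounds at 0.75–100 μM were injected at 25 °C and 20 μL/min, with 90 s association and 600 s dissociation. Runs were in triplicate; KD came from a global 1:1 fit.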

[6] = Inhibition of SARS CoV-2 papain-like protease using Z-Arg-Leu-Arg-Gly-Gly-AMC as substrate preincubated for 30 mins followed by substrate addition and measured after 50 mins by multimode plate reader method; design: species or system Severe acute respiratory syndrome coronavirus 2
[7] = Cytotoxicity against African green monkey Vero cells assessed as effect on cell morphology by microscopic analysis; type: cell-based; conditions: chlorocebus sabaeus; how it was run: as §1

C=CC[C@H](NCc1ccccc1)C(=O)N[C@@H](Cc1c[nH]c2ccccc12)C(=O)NCc1ccc(-c2ccccc2)cc1
pEC50 [1]: 4.20 | pEC50 [2]: < 4.70 | CC50 [3]: 78.4 µM | pIC50 [4]: < 4.60 | pKd [5]: < 4.60 | pIC50 [6]: < 4.60 | MCC [7]: > 100 µM

C#CC[C@H](NCCC)C(=O)N[C@@H](Cc1c[nH]c2ccccc12)C(=O)NCc1ccc(-c2ccccc2)cc1
pEC50 [1]: < 4.70 | pEC50 [2]: < 4.70 | CC50 [3]: 42.4 µM | pIC50 [4]: 4.64 | pIC50 [6]: < 4.60 | MCC [7]: > 100 µM

CC(C)(C)NC(=O)[C@H](Cc1c[nH]c2ccccc12)NC(=O)[C@H](Cc1ccccc1)NCc1ccc(-c2ccccc2)cc1
pEC50 [1]: 5.66 | pEC50 [2]: 5.70 | CC50 [3]: 1.49 µM | pIC50 [4]: < 4.60 | pKd [5]: 4.72 | pIC50 [6]: < 4.60 | MCC [7]: > 100 µM

C#CC[C@H](NCc1ccc(-c2ccccc2)cc1)C(=O)N[C@@H](Cc1c[nH]c2ccccc12)C(=O)NC(C)(C)C
pEC50 [1]: < 5.40 | pEC50 [2]: < 5.40 | CC50 [3]: 4.67 µM | pIC50 [4]: < 4.60 | pKd [5]: < 4.60 | pIC50 [6]: < 4.60 | MCC [7]: 20 µM

C#CC[C@H](NC(=O)OC(C)(C)C)C(=O)N(Cc1ccccc1)Cc1cn(C)c2ccc(C(=O)OC)cc12
pEC50 [1]: 5.40 | pEC50 [2]: 4.70 | CC50 [3]: 8.09 µM | pIC50 [4]: < 4.60 | pKd [5]: 4.94 | pIC50 [6]: < 4.60 | MCC [7]: 100 µM

C=CC[C@H](NC(=O)CCl)C(=O)N[C@@H](Cc1c[nH]c2ccccc12)C(=O)NCc1ccccc1 (ClAc-[AllylGly]-Trp-NHBn)
pEC50 [1]: 6.49 | pEC50 [2]: 5.86 | CC50 [3]: 38.7 µM | pIC50 [4]: 5.76 | pKd [5]: < 4.60 | pIC50 [6]: 6.17 | MCC [7]: 100 µM

CC(C)C[C@H](NCc1ccc(-c2ccccc2)cc1)C(=O)N[C@@H](Cc1c[nH]c2ccccc12)C(=O)NCc1ccccc1
pEC50 [1]: < 5.40 | pEC50 [2]: < 5.40 | CC50 [3]: 34.7 µM | pIC50 [4]: 4.63 | pIC50 [6]: < 4.60 | MCC [7]: > 20 µM

COC(=O)c1ccc2c(c1)c(CN(CCc1ccc(-c3ccccc3)cc1)Cc1ccccc1)cn2CC(C)C
pEC50 [1]: 5.22 | pEC50 [2]: 6.36 | CC50 [3]: 31.5 µM | pIC50 [4]: < 4.60 | pKd [5]: 5.49 | pIC50 [6]: < 4.60 | MCC [7]: 100 µM

CC(C)C[C@H](NCc1ccc(-c2ccccc2)cc1)C(=O)N[C@@H](Cc1c[nH]c2ccccc12)C(=O)NC(C)(C)C
pEC50 [1]: < 5.40 | pEC50 [2]: < 5.40 | CC50 [3]: 10.6 µM | pIC50 [4]: 5.76 | pKd [5]: < 4.60 | pIC50 [6]: < 4.60 | MCC [7]: 20 µM

C#CC[C@H](NCc1ccccc1)C(=O)N[C@@H](Cc1c[nH]c2ccccc12)C(=O)NCc1ccc(-c2ccccc2)cc1
pEC50 [1]: 5.05 | pEC50 [2]: 4.96 | CC50 [3]: 51.5 µM | pIC50 [4]: 5.54 | pIC50 [6]: < 4.60 | MCC [7]: ≥ 100 µM

CCC(CC)COC(=O)[C@H](C)N[P@](=O)(OC[C@H]1O[C@@](C#N)(c2ccc3c(N)ncnn23)[C@H](O)[C@@H]1O)Oc1ccccc1
pEC50 [1]: 6.06 | pEC50 [2]: 6.21 | CC50 [3]: > 40 µM | MCC [7]: > 40 µM

CC(C)(C)NC(=O)[C@H](Cc1c[nH]c2ccccc12)NC(=O)[C@@H]1CCCN1C(=O)OC(C)(C)C (Boc-Pro-Trp-NHtBu)
pEC50 [1]: < 4.00 | pEC50 [2]: < 4.00 | CC50 [3]: > 100 µM | pIC50 [4]: 5.30 | pKd [5]: < 4.60 | pIC50 [6]: < 4.60 | MCC [7]: > 100 µM
